Measured values taken from ChEMBL document CHEMBL1140462, “Convenient synthesis of indeno[1,2-c]isoquinolines as constrained forms of 3-arylisoquinolines and docking study of a topoisomerase I inhibitor into DNA-topoisomerase I complex” (Bioorg Med Chem Lett, 2007).
Calls of active or inactive are those of the source. The rule behind the calls is not given here.

Legend:
HCT-15 = assay: Cytotoxicity against human HCT15 cells by SRB assay; format: functional, cell-based
Method in brief: (§1)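 Panel of four human tumour lines: A549 (lung), SKOV-3 (ovarian), SK-MEL-2 (melanoma) and HCT 15 (colon). Each was exposed to compound in vitro, and cytotoxicity was read out by sulforhodamine B (SRB) staining.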

A549 = assay: Cytotoxicity against human A549 cells by SRB assay; format: functional, cell-based; method in brief: as §1
SK-MEL-2 = assay: Cytotoxicity against human SK-MEL-2 cells by SRB assay; format: functional, cell-based; method in brief: as §1
[1] = Cytotoxicity against human OV3 cells by SRB assay; format: functional, cell-based; method in brief: as §1
[2] = biological target: T1, DNA topoisomerase 1 (Homo sapiens) (UniProt P11387); assay: Inhibition of topoisomerase 1 by supercoiled DNA unwinding method relative to camptothecin; format: functional
T1 sequence (whole entry): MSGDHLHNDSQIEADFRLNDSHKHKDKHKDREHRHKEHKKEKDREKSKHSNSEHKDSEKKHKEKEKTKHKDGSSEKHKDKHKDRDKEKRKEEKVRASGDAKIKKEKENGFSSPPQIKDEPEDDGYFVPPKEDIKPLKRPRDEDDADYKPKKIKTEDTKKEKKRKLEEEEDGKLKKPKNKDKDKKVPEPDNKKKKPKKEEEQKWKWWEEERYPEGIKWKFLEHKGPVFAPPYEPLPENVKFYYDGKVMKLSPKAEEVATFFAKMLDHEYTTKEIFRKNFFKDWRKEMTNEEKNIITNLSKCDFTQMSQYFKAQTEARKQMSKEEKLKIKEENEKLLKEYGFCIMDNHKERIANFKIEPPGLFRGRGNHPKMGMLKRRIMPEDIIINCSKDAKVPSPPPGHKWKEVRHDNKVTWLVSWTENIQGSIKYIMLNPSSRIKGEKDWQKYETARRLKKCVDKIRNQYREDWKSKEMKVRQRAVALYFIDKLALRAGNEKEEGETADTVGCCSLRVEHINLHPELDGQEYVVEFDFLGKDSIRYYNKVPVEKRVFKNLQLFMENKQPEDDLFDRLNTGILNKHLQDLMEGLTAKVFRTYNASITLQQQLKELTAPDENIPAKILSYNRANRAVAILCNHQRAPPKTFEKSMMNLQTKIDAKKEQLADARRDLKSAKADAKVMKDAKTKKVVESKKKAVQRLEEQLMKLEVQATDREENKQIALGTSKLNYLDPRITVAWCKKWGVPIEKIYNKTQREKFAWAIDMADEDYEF

| Compound | IC50 (HCT-15) | IC50 (A549) | IC50 (SK-MEL-2) | IC50 [1] | Activity [2] |
| --- | --- | --- | --- | --- | --- |
| Cc1ccc2c(=O)n(C)c3c(c2c1)C(OCC(C)C)c1ccccc1-3 (stereo not drawn) | 27.4 µM | 28.2 µM | 10.5 µM | 38.4 µM |  |
| Cn1c2c(c3ccccc3c1=O)Cc1ccccc1-2 | 20.5 µM | 30.1 µM | 130 µM | 30.6 µM |  |
| COc1ccc(Cn2c3c(c4cc(C)ccc4c2=O)C(=O)c2ccccc2-3)cc1 | 171 µM | 155 µM | 158 µM | 102 µM |  |
| Cc1ccc2c(=O)n(C)c3c(c2c1)C(=O)c1ccccc1-3 | 14.3 µM | 20.1 µM | 17.1 µM | 16.3 µM |  |
| Cn1c2c(c3ccccc3c1=O)C(=O)c1ccccc1-2 | 30.6 µM | 23.5 µM | 90.2 µM | 81 µM |  |
| COc1ccc(Cn2c3c(c4cc(C)ccc4c2=O)C(O)c2ccccc2-3)cc1 (stereo not drawn) | 20.2 µM | 100 µM | 181 µM | 71 µM |  |
| CCOC1c2ccccc2-c2c1c1cc(C)ccc1c(=O)n2C (stereo not drawn) | 20.6 µM | 90 µM | 40.9 µM | 70.9 µM |  |
| CC[C@@]1(O)C(=O)OCc2c1cc1n(c2=O)Cc2cc3ccccc3nc2-1 [CAMPTOTHECIN] | 0.08 µM | 0.067 µM | 0.075 µM | 0.024 µM | Active |
| COc1ccc(Cn2c3c(c4cc(C)ccc4c2=O)C(OC)c2ccccc2-3)cc1 (stereo not drawn) | 1.11 µM | 10.2 µM | 15.2 µM | 1.36 µM |  |
| COc1ccc(Cn2c3c(c4cc(C)ccc4c2=O)Cc2ccccc2-3)cc1 | 8.9 µM | 51 µM | 31.9 µM | 23.2 µM |  |
| COc1cccc2c1C(=O)c1c(O)c3c(c(O)c1C2=O)C[C@@](O)(C(=O)CO)C[C@@H]3O[C@H]1C[C@H](N)[C@H](O)[C@H](C)O1 (stereo in doubt) [DOXORUBICIN] |  |  |  | 1.17 µM |  |
| COC1c2ccccc2-c2c1c1cc(C)ccc1c(=O)n2C (stereo not drawn) | 20.9 µM | 130 µM | 70.3 µM | 60.1 µM |  |
| CCCCCOC1c2ccccc2-c2c1c1cc(C)ccc1c(=O)n2Cc1ccc(OC)cc1 (stereo not drawn) | 5.59 µM | 11.2 µM | 11.2 µM | 5.7 µM |  |
| CCCOC1c2ccccc2-c2c1c1cc(C)ccc1c(=O)n2C (stereo not drawn) | 10.9 µM | 40.6 µM | 80.3 µM | 70.7 µM |  |
| COc1ccc(Cn2c3c(c4cc(C)ccc4c2=O)C(OCC(C)C)c2ccccc2-3)cc1 (stereo not drawn) |  | 1.87 µM | 2.07 µM | 1.63 µM | Active |
| CCCCOC1c2ccccc2-c2c1c1cc(C)ccc1c(=O)n2C (stereo not drawn) | 10.2 µM | 110 µM | 20.9 µM | 30.5 µM |  |
| CCCCOC1c2ccccc2-c2c1c1cc(C)ccc1c(=O)n2Cc1ccc(OC)cc1 (stereo not drawn) | 4.4 µM | 3.24 µM | 3.37 µM | 2.01 µM |  |
| Cc1ccc2c(=O)n(C)c3c(c2c1)Cc1ccccc1-3 | 20.1 µM | 130 µM | 80.3 µM | 261 µM |  |
| CCCOC1c2ccccc2-c2c1c1cc(C)ccc1c(=O)n2Cc1ccc(OC)cc1 (stereo not drawn) | 1.42 µM | 3.45 µM | 6.26 µM | 5.76 µM | Active |
| CCCCCOC1c2ccccc2-c2c1c1cc(C)ccc1c(=O)n2C (stereo not drawn) | 22 µM | 16.2 µM | 26.5 µM | 13.3 µM |  |
| CCOC1c2ccccc2-c2c1c1cc(C)ccc1c(=O)n2Cc1ccc(OC)cc1 (stereo not drawn) | 1.93 µM | 6.71 µM | 3.6 µM | 5.89 µM |  |
| COc1ccc(Cn2c3c(c4cc(C)ccc4c2=O)C(OC(C)C)c2ccccc2-3)cc1 (stereo not drawn) | 0.91 µM | 6.22 µM | 2.43 µM | 1.21 µM | Active |
